The record followed here is ChEMBL document CHEMBL1123408, “Influence of alkyl-chain fluorination on the action of mammary tumor inhibiting 2,3-bis(hydroxyphenyl)butanes and 2,3-bis(hydroxyphenyl)but-2-enes” (1986).

Experiment [1] is filed under the species Mus musculus. The experiment in a line: Relative average tumor wet weight in treated compared to untreated mice at 2.76 mg dose. It counts as functional. In a few lines: (§1)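 Syngeneic female BD2F1 mice (8–10 weeks) received sc trocar implants of 1–2-mm³ MXT tumor pieces, 10 per group. Treatment began the next day: sc doses in olive oil (solution or suspension), three times weekly for 6 weeks. Tamoxifen-treated control group included. Tumor wet weight measured at sacrifice; expressed as % T/C versus untreated controls.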

Experiment [2] deals with T1, Estrogen receptor (Mus musculus) (UniProt O08537+P19785). The experiment can be described thus: Uterotrophic effect in mice at 25 ug dose. As to conditions: Uterus. It counts as functional, tissue-based. Details: unit not given here. In a few lines:
(§2)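 Immature female NMRI mice, 20 days old, 10 per group, given daily sc injections of 0.1 mL olive oil solution for 3 days. Uteri removed 24 h after the last dose, fixed in Bouin's solution, washed, dried and weighed. Antiestrogenic testing measured inhibition of estrone-stimulated uterine growth.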

Experiment [3] concerns the target T1, Estrogen receptor (Mus musculus). The experiment can be described thus: Anti-uterotrophic effect in mice at 500 ug dose. Type of experiment: functional. The procedure, abridged: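 Immature female NMRI mice, 20 days old (14.5 ± 1.2 g), randomized into groups of 10. Each received a daily sc injection of compound in 0.1 mL olive oil for 3 days, given together with estrone. Uteri were taken 24 h after the last injection, fixed in Bouin's solution, washed, dried and weighed. The read-out was inhibition of estrone-stimulated uterine growth.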

Experiment [4] shares this target. The experiment can be described thus: (§3) Uterotrophic effect in mice at 100 ug dose. It counts as functional, tissue-based. Set-up: unit not given here. The settings on record: Uterus. In a few lines:
as §2

Experiment [5] has the same target. The experiment can be described thus: Uterotrophic effect in mice at 5 ug dose. Type of experiment: functional, tissue-based. The settings on record: Uterus. In a few lines: as §2
Experiment [6] shares this target. The experiment in a line: Uterotrophic effect in BD2F mice bearing transplantable hormone dependent MXT at 13.80 mg dose. It counts as functional, tissue-based. As to conditions: Uterus. In a few lines:
(§4)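 MXT-bearing female BD2F1 mice (10 per group) dosed sc in olive oil three times weekly for 6 weeks from the day after tumor transplantation. Uteri excised at sacrifice and dry weight determined; values given as mean ± SD.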

Experiment [7] shares this target. The experiment in a line: (§5) Uterotrophic effect in mice at 0 ug dose. Type of experiment: functional, tissue-based. Set-up: unit not given here. The settings on record: Uterus. The procedure, abridged: as §2
For experiment [8] the target is unchanged. The experiment can be described thus: (§6) Uterotrophic effect in mice at 1000 ug dose. It counts as functional, tissue-based. Details: unit not given here. As to conditions: Uterus. The procedure, abridged: as §2
Experiment [9] shares this target. The experiment can be described thus: (§7) Uterotrophic effect in mice at 10 ug dose. Type of experiment: functional, tissue-based. The settings on record: Uterus. In a few lines: as §2
The species named for experiment [10] is Mus musculus. The experiment can be described thus: Relative average tumor wet weight in treated compared to untreated mice at 13.80 mg dose. It counts as functional. In a few lines: (§8)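 MXT mammary tumor pieces of 1-2 mm³ from syngeneic donors were implanted sc by trocar into female BD2F₁ mice aged 8-10 weeks (20.0 ± 1.7 g), groups of 10. From the next day, compound in olive oil was given sc three times weekly for 6 weeks. Tumor wet weight was measured at the end and expressed as % T/C.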

Experiment [11] deals with T1, Estrogen receptor (Mus musculus). The description is as §3. It counts as functional, tissue-based. Details: unit not given here. The settings on record: Uterus. The procedure, abridged:
as §2
The source holds these as a separate data set.

Experiment [12] has the same target. The experiment in a line: Uterotrophic effect in BD2F mice bearing transplantable hormone dependent MXT at 2.76 mg dose. Type of experiment: functional, tissue-based. The settings on record: Uterus. In a few lines: as §4
Experiment [13] shares this target. The experiment in a line: Uterotrophic effect in mice at 500 ug dose. It counts as functional, tissue-based. The settings on record: Uterus. Details: unit not given here. The procedure, abridged: as §2
Experiment [14] has the same target. The experiment is described as §5. It counts as functional, tissue-based. Set-up: unit not given here. As to conditions: Uterus. The procedure, abridged:
as §2
The source holds these as a separate data set.

Experiment [15] shares this target. The experiment in a line: Uterotrophic effect in mice at 1 ug dose. It counts as functional, tissue-based. Details: unit not given here. The settings on record: Uterus. In a few lines: as §2
The species entered for experiment [16] is Mus musculus. The experiment can be described thus: Relative average tumor wet weight in treated compared to untreated mice at 4 mg dose. Type of experiment: functional. In a few lines:
as §1

Experiment [17] has as its target T1, Estrogen receptor (Mus musculus). The experiment in a line: Uterotrophic effect in BD2F mice bearing transplantable hormone dependent MXT at 4 mg dose. Type of experiment: functional, tissue-based. The procedure, abridged:
as §4

Experiment [18] has the same target. The experiment in a line: Uterotrophic effect in BD2F mice bearing transplantable hormone dependent MXT at 0.8 mg dose. It counts as functional, tissue-based. The procedure, abridged: as §4
Experiment [19] shares this target. The experiment is described as §7. Type of experiment: functional, tissue-based. Details: unit not given here. As to conditions: Uterus. In a few lines:
as §2

The target is the same in experiment [20]. The experiment can be described thus: Uterotrophic effect in mice at 0.1 ug dose. The settings on record: Uterus. It counts as functional, tissue-based. Set-up: unit not given here. The procedure, abridged:
as §2

Experiment [21] is filed under the species Mus musculus. The experiment in a line: Relative average tumor wet weight in treated compared to untreated mice at 0.8 mg dose. Type of experiment: functional. In a few lines:
as §8

Experiment [22] has as its target T1, Estrogen receptor (Mus musculus). The experiment can be described thus: Uterotrophic effect in BD2F mice bearing transplantable hormone dependent MXT at 20 mg dose. It counts as functional, tissue-based. As to conditions: Uterus. The procedure, abridged: as §4
The species entered for experiment [23] is Mus musculus. The experiment can be described thus: Relative average tumor wet weight in treated compared to untreated mice at 20 mg dose. Type of experiment: functional. In a few lines: as §1
Experiment [24] concerns the target T1, Estrogen receptor (Mus musculus). The description is as §6. It counts as functional, tissue-based. As to conditions: Uterus. The procedure, abridged: as §2
Experiment [25] shares this target. As to conditions: Uterus.
Experiment [26] shares this target.
The target is the same in experiment [27]. As to conditions: Uterus. This is another data set of the same source.
Experiment [28] shares this target. As to conditions: Uterus. This is another data set of the same source.
The target is the same in experiment [29]. This is another data set of the same source.
The target is the same in experiment [30]. This is another data set of the same source.
For experiment [31] the target is unchanged. As to conditions: Uterus. This is another data set of the same source.
Experiment [32] shares this target. As to conditions: Uterus. This is another data set of the same source.
For experiment [33] the target is unchanged. This is another data set of the same source.
Experiment [34] shares this target. As to conditions: Uterus. The source holds these as a separate data set.
The target is the same in experiment [35]. The settings on record: Uterus. This is another data set of the same source.
The target is the same in experiment [36]. This is another data set of the same source.
The target is the same in experiment [37]. The settings on record: Uterus. The source holds these as a separate data set.

T1 sequence (O08537 whole entry, looked up): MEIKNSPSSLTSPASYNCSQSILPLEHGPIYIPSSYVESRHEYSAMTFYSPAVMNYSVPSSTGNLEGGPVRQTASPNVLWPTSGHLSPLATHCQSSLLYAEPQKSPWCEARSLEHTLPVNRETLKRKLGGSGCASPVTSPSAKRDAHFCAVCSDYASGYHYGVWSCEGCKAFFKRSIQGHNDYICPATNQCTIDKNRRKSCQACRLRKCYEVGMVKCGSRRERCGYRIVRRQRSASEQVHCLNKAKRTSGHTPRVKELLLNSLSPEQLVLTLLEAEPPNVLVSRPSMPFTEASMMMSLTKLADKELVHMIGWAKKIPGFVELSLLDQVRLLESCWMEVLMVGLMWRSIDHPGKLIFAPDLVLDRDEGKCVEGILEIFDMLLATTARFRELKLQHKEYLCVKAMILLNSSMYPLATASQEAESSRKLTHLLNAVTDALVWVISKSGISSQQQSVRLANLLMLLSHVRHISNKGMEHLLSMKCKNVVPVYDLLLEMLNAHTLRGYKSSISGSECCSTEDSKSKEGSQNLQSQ
T1 sequence (P19785 whole entry, looked up): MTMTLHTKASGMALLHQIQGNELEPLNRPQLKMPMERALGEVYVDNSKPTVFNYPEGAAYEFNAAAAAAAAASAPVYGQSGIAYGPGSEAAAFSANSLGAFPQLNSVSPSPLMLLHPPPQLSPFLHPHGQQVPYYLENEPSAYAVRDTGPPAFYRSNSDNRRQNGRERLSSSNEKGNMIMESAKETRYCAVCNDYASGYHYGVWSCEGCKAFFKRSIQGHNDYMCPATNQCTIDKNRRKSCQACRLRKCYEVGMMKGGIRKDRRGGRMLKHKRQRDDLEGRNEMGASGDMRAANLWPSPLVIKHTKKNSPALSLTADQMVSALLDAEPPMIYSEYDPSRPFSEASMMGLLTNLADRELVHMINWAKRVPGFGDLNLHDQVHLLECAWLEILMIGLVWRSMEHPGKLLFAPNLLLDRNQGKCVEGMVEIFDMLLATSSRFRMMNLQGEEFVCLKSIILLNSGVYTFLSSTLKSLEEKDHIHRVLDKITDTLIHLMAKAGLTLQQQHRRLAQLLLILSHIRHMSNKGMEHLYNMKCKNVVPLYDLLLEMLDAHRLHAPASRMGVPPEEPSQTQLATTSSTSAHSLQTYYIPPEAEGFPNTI

Turning to `C/C(=C(/C)c1cccc(O)c1)c1cccc(O)c1`, the TC in experiment [1] worked out at 88%; in experiment [10] it was 69.9%. For the same molecule, the Effect was 42.3 in experiment [2]; 13.8 in experiment [4]; 37.2 in [5]; 88.4 in [6]; 13.3 in experiment [7]; 12.8 in experiment [8]. The Effect is 12.2 in [9]; 43.5 in [11]; 80.7 in experiment [12]; 33.1 in [13]; 12.9 in experiment [14]. Also, the inhibition in experiment [3] turned out to be 27.2%.

In the case of `Oc1ccc([C@H]([C@H](c2ccc(O)cc2)C(F)(F)F)C(F)(F)F)cc1`, the Effect in experiment [15] came to 42.5; in experiment [7], 10.8; in [19], 35.4; in experiment [20], 46.9. Further, the TC in experiment [16] is on record as 7.2%; in [21], 21.3%. Further, the Uterus effect was determined as 188 in [17] and 136 in experiment [18].

In the case of `Oc1cccc(/C(=C(/c2cccc(O)c2)C(F)(F)F)C(F)(F)F)c1`, the Effect was 82.1 in experiment [22]; 47.4 in [2]; 25.3 in [15]; 45.5 in experiment [4]; 74.8 in experiment [17] (Uterus); 43 in experiment [5]. The Effect in experiment [7] is 11.1; in [19], 29; in [20], 15.7; in experiment [11], 47.8; in experiment [13], 52.6; in experiment [14], 14.8. For the same molecule, the Effect in [24] was 51.8. Also, the TC in [23] was found to be 11.5%; in experiment [16], 25.7%.

`C[C@]12CC[C@@H]3c4ccc(O)cc4CC[C@H]3[C@@H]1CCC2=O`: the Effect is 46.6 in experiment [25]; 39.3 in experiment [26]; 46.8 in [27]; 39.8 in experiment [28]; 39.5 in experiment [29]; 39.5 in [30]. Moreover, the Effect was found to be 46.4 in experiment [31]; 46.8 in experiment [32]; 39.5 in experiment [33]; 45.6 in experiment [34]; 49 in [35]; 41.8 in experiment [36]. Also, the Effect in experiment [37] was 47.3.

As a reminder, the inhibition is the change of the read-out against control, counted positive when it falls.
